In assay [1] the target is T1, Neuronal acetylcholine receptor; alpha3/beta4 (Homo sapiens, UniProt P30926+P32297). The experiment in a line: Agonist activity at alpha-3-beta-4 nAChR in KXalpha-3-beta-4R2 cells by rubidium efflux assay relative to nicotine. The assay is classed as functional, cell-based. Also on record: concentration or dose not given beside the values. The method in brief: (§1)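 KXα3β4R2 cells (stably expressing α3β4 nAChR) grown in selection MEM with 10% FBS and geneticin, plated on poly(D-lysine) and grown 48 h at 37 °C to >90% confluence. Cells were loaded with 86Rb+ (2 μCi/well) for 4 h at 37 °C and washed three times in buffer A (Hepes/NaCl/KCl/MgSO4/CaCl2/glucose, pH 7.4). Compound in buffer A was applied for 2 min, and efflux was counted by liquid scintillation.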
T1 sequence (P30926 whole entry): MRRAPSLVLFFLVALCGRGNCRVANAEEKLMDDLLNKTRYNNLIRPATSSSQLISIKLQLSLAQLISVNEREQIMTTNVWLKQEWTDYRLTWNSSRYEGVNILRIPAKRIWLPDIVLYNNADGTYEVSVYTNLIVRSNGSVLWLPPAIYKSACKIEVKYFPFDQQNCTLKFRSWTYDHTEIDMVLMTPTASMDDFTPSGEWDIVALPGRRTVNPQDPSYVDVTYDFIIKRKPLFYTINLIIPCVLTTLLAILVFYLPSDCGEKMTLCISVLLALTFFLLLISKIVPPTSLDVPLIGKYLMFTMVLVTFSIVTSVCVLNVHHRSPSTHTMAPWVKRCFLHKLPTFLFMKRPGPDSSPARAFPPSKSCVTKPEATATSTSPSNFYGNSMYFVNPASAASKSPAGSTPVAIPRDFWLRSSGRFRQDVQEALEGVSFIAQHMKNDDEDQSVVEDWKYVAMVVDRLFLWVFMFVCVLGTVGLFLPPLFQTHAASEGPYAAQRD
T1 sequence (P32297 whole entry): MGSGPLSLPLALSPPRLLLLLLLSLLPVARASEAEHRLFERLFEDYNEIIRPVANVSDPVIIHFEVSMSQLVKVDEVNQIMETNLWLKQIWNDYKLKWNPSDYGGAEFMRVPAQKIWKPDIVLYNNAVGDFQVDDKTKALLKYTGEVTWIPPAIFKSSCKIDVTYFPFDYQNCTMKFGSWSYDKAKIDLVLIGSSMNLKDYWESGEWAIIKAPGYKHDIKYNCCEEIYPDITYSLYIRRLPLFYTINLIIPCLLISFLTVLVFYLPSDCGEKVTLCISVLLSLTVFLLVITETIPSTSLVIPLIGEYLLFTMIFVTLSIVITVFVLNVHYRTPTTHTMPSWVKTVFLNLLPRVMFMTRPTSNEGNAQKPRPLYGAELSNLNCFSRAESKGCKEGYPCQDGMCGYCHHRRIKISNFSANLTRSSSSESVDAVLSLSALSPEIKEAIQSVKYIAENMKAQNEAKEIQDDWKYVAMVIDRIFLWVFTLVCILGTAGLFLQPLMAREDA

The target of assay [2] is T1, Neuronal acetylcholine receptor; alpha3/beta4. The experiment in a line: Agonist activity at alpha-3-beta-4 nAChR in KXalpha-3-beta-4R2 cells by rubidium efflux assay. The class given is functional, cell-based. The method in brief:
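KXα3β4R2 cells stably expressing α3β4 nAChRs, grown in MEM/10% FBS with geneticin selection, plated on poly(D-lysine) and grown 48 h at 37 °C to >90% confluence. Loaded with 86Rb+ (2 μCi/well) 4 h at 37 °C, washed in Hepes-buffered saline pH 7.4, then exposed to compound for 2 min. Released 86Rb+ counted by liquid scintillation.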

Assay [3] has as its target Neuronal acetylcholine receptor; alpha4/beta2 (Homo sapiens) (UniProt P17787+P43681). The experiment in a line: Displacement of [3H]epibatidine from alpha-4-beta-2 nAChR immobilized on liquid chromatographic stationary phases. The class given is protein-complex assay.
Assay [4] deals with T1, Neuronal acetylcholine receptor; alpha3/beta4. The experiment in a line: Displacement of [3H]epibatidine from alpha-3-beta-4 nAChR immobilized on liquid chromatographic stationary phases. The class given is protein-complex assay. For orientation: In a radioligand displacement assay an active substance lowers the binding of a labelled ligand.
For assay [5] the target is unchanged. The experiment in a line: Agonist activity at alpha3beta4 nAChR in KXalpha-3-beta-4R2 cells by rubidium efflux assay at 1 mM. The class given is functional, cell-based. The method in brief:
as §1

Active and inactive are the calls of the source. The rule behind the calls is not given here.

As usually defined, the EC50 is the concentration needed to bring the measured effect to its halfway point. For the compound `COC(=O)N1CC[C@@H]2CCc3ccnc(Cl)c3[C@@H]21`, the values for the Activity in assay [1], in assay [3] and in assay [4] were 10%, 0.18 mL and -0.32 mL, respectively. In assay [2], this compound returned an EC50 greater than 1000 µM.
For the compound `COC(=O)N1CC[C@@H]2C=Cc3cc(Cl)nc(Cl)c3[C@@H]21`, the Activity in assay [1] worked out at 100%; in assay [3] it was 0.28 mL; in assay [4], 0.28 mL. The compound further yielded an EC50 in assay [2] of 20.8 µM.
For the compound `COC(=O)N1CCC[C@@H]2C[C@@H](Sc3ccccc3)c3cc(Cl)nc(Cl)c3[C@@H]21`, the Activity in assay [1] is 100%. It took 18.2 µM to reach a half-maximal effect in assay [2] (EC50).
As for `CN1CCC[C@H]1c1cccnc1`, the Activity in assay [1] stood at 100%; in assay [3], 0.26 mL; in assay [4], 0.16 mL.
On to `Clc1cc2c(c(Cl)n1)[C@@H]1NCC[C@@H]1C[C@H]2Sc1ccccc1`, for which the Activity in assay [1] was 35%. Also, it took 26.4 µM to reach a half-maximal effect in assay [2] (EC50).
In turn, `c1cc2c(cn1)[C@@H]1NCCC[C@@H]1CC2` returned an Activity in assay [1] of 10%. The same compound displayed an EC50 in assay [2] greater than 1000 µM. In assay [5], the outcome was Active.
As for `Clc1ccc(C2CC3CCC2N3)cn1` (configuration not stated), the result in assay [1] was inactive.
For the compound `COC(=O)N1CC[C@@H]2C[C@@H](S(=O)(=O)c3ccccc3)c3cc(Cl)nc(Cl)c3[C@@H]21`, the Activity was 10% in assay [1], 0.13 mL in assay [3] and -0.12 mL in assay [4]. The compound also displayed an EC50 in assay [2] greater than 1000 µM.
For `COC(=O)N1CC[C@@H]2C[C@@H](Sc3ccccc3)c3cc(Cl)nc(Cl)c3[C@@H]21`, the Activity in assay [1] is 10%; in assay [3], 0.17 mL; in assay [4], -0.04 mL. The compound also yielded an EC50 in assay [2] greater than 1000 µM. In assay [5], the outcome was inactive.
In turn, `COC(=O)N1CCC[C@@H]2C=Cc3cc(Cl)nc(Cl)c3[C@@H]21` displayed an Activity in assay [1] of 75%. Also, the midpoint of the response in assay [2], the EC50, lay at 13.8 µM.
Turning to `COC(=O)N1CC[C@@H]2CCc3ccncc3[C@@H]21`, the values for the Activity in assay [3] and in assay [4] were 0.23 mL and 0.12 mL, respectively.
